Values after ≈ are worked out from the molar mass of the structure shown.
Tests used:
Plasmodium falciparum [1] = test: Antimalarial activity after 24 hrs against chloroquine-resistant Plasmodium falciparum W2 infected type A+ human erythrocytes by [3H]hypoxanthine uptake; assay type: functional; conditions: read-out: ED50 (the source's name)
Plasmodium falciparum [2] = test: Antimalarial activity after 24 hrs against chloroquine-sensitive Plasmodium falciparum D6 infected type A+ human erythrocytes by [3H]hypoxanthine uptake; assay type: functional; conditions: read-out: ED50 (the source's name)
[3] = Selectivity index, ED50 for human KB cells to ED50 for chloroquine-sensitive Plasmodium falciparum D6; assay type: toxicity, cell-based; conditions: read-out: Ratio ED50
Outline: (§1)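 Selectivity index is the ED50 in KB cells divided by the ED50 against the P. falciparum strain (D-6, chloroquine-sensitive; W-2, chloroquine-resistant). Parasite ED50s are expressed in ng/ml and KB ED50s in µg/ml.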

[4] = Selectivity index, ED50 for human KB cells to ED50 for chloroquine-resistant Plasmodium falciparum W2; assay type: toxicity, cell-based; conditions: read-out: Ratio ED50; outline: as §1
LNCaP = test: Cytotoxicity against human LNCAP cells after 3 days by SRB assay; assay type: functional; conditions: 72 h, read-out: ED50 (the source's name)
HT-1080 = test: Cytotoxicity against human HT1080 cells after 3 days by SRB assay; assay type: functional; conditions: HT-1080, 72 h, read-out: ED50 (the source's name)
SK-MEL-2 = test: Cytotoxicity against human SK-MEL-2 cells after 3 days by SRB assay; assay type: functional; conditions: SK-MEL-2, 72 h, read-out: ED50 (the source's name)
P388 = test: Cytotoxicity against mouse P388 cells after 3 days by SRB assay; assay type: functional; conditions: P388, 72 h, read-out: ED50 (the source's name)
[5] = Cytotoxicity against human LUC1 cells after 3 days by SRB assay; assay type: functional; conditions: LUC1, 72 h, read-out: ED50 (the source's name)
ZR-75-1 = test: Cytotoxicity against human ZR-75-1 cells after 3 days by SRB assay; assay type: functional; conditions: ZR-75-1, 72 h, read-out: ED50 (the source's name)
[6] = Cytotoxicity against human Col1 cells after 3 days by SRB assay; assay type: functional; conditions: Col1, 72 h, read-out: ED50 (the source's name)
[7] = Cytotoxicity against human KB cells after 3 days by SRB assay; assay type: cell-based; conditions: read-out: ED50
A-431 = test: Cytotoxicity against human A431 cells after 3 days by SRB assay; assay type: functional; conditions: A-431, 72 h, read-out: ED50 (the source's name)
[8] = Cytotoxicity against human U373 cells after 3 days by SRB assay; assay type: functional, U-373MG ATCC; conditions: U373 MG, 72 h, read-out: ED50 (the source's name)
[9] = Cytotoxicity against human BCA1 cells after 3 days by SRB assay; assay type: functional; conditions: BCA1, 72 h, read-out: ED50 (the source's name)
[10] = Cytotoxicity against vinblastine-resistant human KBV1 cells after 3 days by SRB assay; assay type: functional; conditions: KB-V1, 72 h, read-out: ED50 (the source's name)

SMILES | EC50 (Plasmodium falciparum [1]) | EC50 (Plasmodium falciparum [2]) | selectivity ratio [3] | selectivity ratio [4] | EC50 (LNCaP) | EC50 (HT-1080) | EC50 (SK-MEL-2) | EC50 (P388) | EC50 [5] | EC50 (ZR-75-1) | EC50 [6] | CC50 at 72 h [7] | EC50 (A-431) | EC50 [8] | EC50 [9] | EC50 [10]
COC1=C[C@@]23CCN(C)[C@@H](Cc4ccc(OC)c(O)c42)C3=CC1=O | > 10 µg/mL | > 10 µg/mL |  |  |  |  |  |  |  |  |  |  |  |  |  | 
COc1cc2c(cc1OC)[C@@H]1Cc3ccc(O)c(OC)c3CN1CC2 | 0.84 µg/mL (≈ 2.46 µM) | 2.84 µg/mL (≈ 8.32 µM) | > 7 | > 24 |  |  |  |  |  |  |  |  |  |  |  | 
COc1ccc2c(c1)C[C@H]1NCCc3cc4c(c-2c31)OCO4 | 2.27 µg/mL (≈ 7.69 µM) | 0.44 µg/mL (≈ 1.49 µM) | 45 | > 9 | 2.4 µg/mL (≈ 8.13 µM) | 2.2 µg/mL (≈ 7.45 µM) | 12.6 µg/mL (≈ 42.7 µM) | 2.2 µg/mL (≈ 7.45 µM) | 2.3 µg/mL (≈ 7.79 µM) | 2.4 µg/mL (≈ 8.13 µM) | 4.1 µg/mL (≈ 13.9 µM) | 2 µg/mL (≈ 6.77 µM) | 4.6 µg/mL (≈ 15.6 µM) | 1.9 µg/mL (≈ 6.43 µM) | 3.4 µg/mL (≈ 11.5 µM) | 0.9 µg/mL (≈ 3.05 µM)
COC1=C(OC)[C@]23CCc4cc5c(cc4[C@]2(CCN3C)CC1=O)OCO5 | > 10 µg/mL | > 10 µg/mL |  |  |  |  |  |  |  |  |  |  |  |  |  | 
COc1cc2c(c(O)c1OC)CCN1Cc3c(ccc(OC)c3OC)C[C@@H]21 | 0.55 µg/mL (≈ 1.48 µM) | 1.61 µg/mL (≈ 4.33 µM) | > 12 | > 36 |  |  |  |  |  |  |  |  |  |  |  | 
COc1cc2c(cc1OC)-c1c3c(cc4c1[C@@H](C2)N(C)CC4)OCO3 | 2.55 µg/mL (≈ 7.51 µM) | 1.26 µg/mL (≈ 3.71 µM) | 4 | 2 | 1.9 µg/mL (≈ 5.6 µM) | 1.7 µg/mL (≈ 5.01 µM) | 3.8 µg/mL (≈ 11.2 µM) | 0.6 µg/mL (≈ 1.77 µM) | 6.1 µg/mL (≈ 18 µM) | 2.8 µg/mL (≈ 8.25 µM) | 2.1 µg/mL (≈ 6.19 µM) | 1.6 µg/mL (≈ 4.71 µM) | 1.7 µg/mL (≈ 5.01 µM) | 1.5 µg/mL (≈ 4.42 µM) | 2.2 µg/mL (≈ 6.48 µM) | 0.9 µg/mL (≈ 2.65 µM)
COc1cc2c(c(O)c1OC)[C@@H]1Cc3ccc(OC)c(OC)c3CN1CC2 | 1.91 µg/mL (≈ 5.14 µM) | 4.34 µg/mL (≈ 11.7 µM) | > 5 | > 10 |  |  |  |  |  |  |  |  |  |  |  | 
CN1CCc2cc3c(c4c2[C@H]1Cc1cc(O)ccc1-4)OCO3 | 1.78 µg/mL (≈ 6.03 µM) | 3.15 µg/mL (≈ 10.7 µM) | 2 | 4 | 7.3 µg/mL (≈ 24.7 µM) | 7.6 µg/mL (≈ 25.7 µM) | > 20 µg/mL | > 5 µg/mL | 6.9 µg/mL (≈ 23.4 µM) | 13.6 µg/mL (≈ 46 µM) | 11.9 µg/mL (≈ 40.3 µM) | 4.1 µg/mL (≈ 13.9 µM) | 6.7 µg/mL (≈ 22.7 µM) | 4.9 µg/mL (≈ 16.6 µM) | 8.9 µg/mL (≈ 30.1 µM) | 1.2 µg/mL (≈ 4.06 µM)
COc1ccc2c(c1)C[C@@H]1c3c(cc4c(c3-2)OCO4)CCN1C | 1.61 µg/mL (≈ 5.2 µM) | 2.56 µg/mL (≈ 8.28 µM) | > 1 | 1 | 2.9 µg/mL (≈ 9.37 µM) | 1.8 µg/mL (≈ 5.82 µM) | > 20 µg/mL | > 5 µg/mL | 12.2 µg/mL (≈ 39.4 µM) | 2.6 µg/mL (≈ 8.4 µM) | 3.2 µg/mL (≈ 10.3 µM) | 2.5 µg/mL (≈ 8.08 µM) | 1.3 µg/mL (≈ 4.2 µM) | 1.3 µg/mL (≈ 4.2 µM) | 2.9 µg/mL (≈ 9.37 µM) | 1.2 µg/mL (≈ 3.88 µM)
COc1c(O[C@@H]2O[C@H](CO)[C@@H](O)[C@H](O)[C@H]2O)cc2c3c1-c1ccccc1C[C@H]3NCC2 | > 10 µg/mL | > 10 µg/mL |  |  | > 20 µg/mL | > 20 µg/mL | > 20 µg/mL | > 20 µg/mL | > 20 µg/mL | > 20 µg/mL | > 20 µg/mL | > 20 µg/mL | > 20 µg/mL | > 20 µg/mL | > 20 µg/mL | > 20 µg/mL
COc1cc2c(cc1O)-c1c3c(cc4c1[C@@H](C2)N(C)CC4)OCO3 | 2.88 µg/mL (≈ 8.85 µM) | 2.01 µg/mL (≈ 6.18 µM) | 1 | 1 | 1.9 µg/mL (≈ 5.84 µM) | 2.9 µg/mL (≈ 8.91 µM) | 18.8 µg/mL (≈ 57.8 µM) | 0.4 µg/mL (≈ 1.23 µM) | 3.1 µg/mL (≈ 9.53 µM) | 2.1 µg/mL (≈ 6.45 µM) | 4.1 µg/mL (≈ 12.6 µM) | 1.8 µg/mL (≈ 5.53 µM) | 12.6 µg/mL (≈ 38.7 µM) | 1.7 µg/mL (≈ 5.22 µM) | 2.5 µg/mL (≈ 7.68 µM) | 1.2 µg/mL (≈ 3.69 µM)
COc1cc2c(cc1OC)CN1CCc3cc(OC)c(OC)c(O)c3[C@@H]1C2 | 1.94 µg/mL (≈ 5.22 µM) | 2.23 µg/mL (≈ 6 µM) | > 9 | > 10 |  |  |  |  |  |  |  |  |  |  |  | 
COc1cc2c(cc1OC)-c1c3c(cc4c1[C@@H](C2)NCC4)OCO3 | 1.03 µg/mL (≈ 3.17 µM) | 0.47 µg/mL (≈ 1.44 µM) | 2 |  | 1.5 µg/mL (≈ 4.61 µM) | 1.7 µg/mL (≈ 5.22 µM) | 3.3 µg/mL (≈ 10.1 µM) | 0.6 µg/mL (≈ 1.84 µM) | 13.2 µg/mL (≈ 40.6 µM) | 1.7 µg/mL (≈ 5.22 µM) | 1.7 µg/mL (≈ 5.22 µM) | 0.8 µg/mL (≈ 2.46 µM) | 0.8 µg/mL (≈ 2.46 µM) | 0.6 µg/mL (≈ 1.84 µM) | 2 µg/mL (≈ 6.15 µM) | 0.7 µg/mL (≈ 2.15 µM)
COc1cc2c(cc1OC)[C@@H]1Cc3ccc(OC)c(OC)c3C[N+]1(C)CC2.[Cl-] (some centres undefined) | > 10 µg/mL | > 10 µg/mL |  |  |  |  |  |  |  |  |  |  |  |  |  | 
COc1ccc2c(c1O)C(Cc1ccc(O)cc1)[N+](C)(C)CC2.[Cl-] (racemic) | > 10 µg/mL | > 10 µg/mL |  |  |  |  |  |  |  |  |  |  |  |  |  | 
COc1c(O)cc2c3c1-c1ccccc1C[C@H]3NCC2 [(-)-ASIMILOBINE] | 0.47 µg/mL (≈ 1.76 µM) | 0.95 µg/mL (≈ 3.55 µM) | > 21 | > 42 | > 20 µg/mL | > 20 µg/mL | > 20 µg/mL | > 20 µg/mL | > 20 µg/mL | > 20 µg/mL | > 20 µg/mL | > 20 µg/mL | > 20 µg/mL | > 20 µg/mL | > 20 µg/mL | > 20 µg/mL
COc1ccc(C[C@H]2c3cc(O)c(OC)cc3CCN2C)cc1O [(S)-RETICULINE] | 4.47 µg/mL (≈ 13.6 µM) | 4.05 µg/mL (≈ 12.3 µM) |  |  |  |  |  |  |  |  |  |  |  |  |  | 
C[C@@H]1CC[C@H]2[C@@H](C)C(=O)O[C@@H]3O[C@@]4(C)CC[C@@H]1[C@]32OO4 [ARTEMISININ] | 0.0005 µg/mL (≈ 0.00177 µM) | 0.0006 µg/mL (≈ 0.00213 µM) | > 33300 | 40000 |  |  |  |  |  |  |  |  |  |  |  | 
CCN(CC)CCCC(C)Nc1ccnc2cc(Cl)ccc12 (centres undefined) [CHLOROQUINE] | 0.0112 µg/mL (≈ 0.035 µM) | 0.0013 µg/mL (≈ 0.00406 µM) |  |  |  |  |  |  |  |  |  |  |  |  |  | 
COc1ccc2c(c1O)-c1c(O)c(OC)cc3c1[C@H](C2)[N+](C)(C)CC3 [MAGNOFLORINE] | > 10 µg/mL | > 10 µg/mL |  |  |  |  |  |  |  |  |  |  |  |  |  | 
OC(c1cc(C(F)(F)F)nc2c(C(F)(F)F)cccc12)C1CCCCN1 (centres undefined) [MEFLOQUINE] | 0.0016 µg/mL (≈ 0.00423 µM) | 0.0073 µg/mL (≈ 0.0193 µM) |  |  |  |  |  |  |  |  |  |  |  |  |  | 
C=C[C@H]1CN2CC[C@H]1C[C@H]2[C@H](O)c1ccnc2ccc(OC)cc12 [QUININE] | 0.0245 µg/mL (≈ 0.0755 µM) | 0.0094 µg/mL (≈ 0.029 µM) | > 2130 | > 820 |  |  |  |  |  |  |  |  |  |  |  | 
COc1cc2c(cc1OC)[C@@H]1Cc3ccc(OC)c(OC)c3CN1CC2 [TETRAHYDROPALMATINE] | 5.02 µg/mL (≈ 14.1 µM) | > 10 µg/mL |  |  |  |  |  |  |  |  |  |  |  |  |  | 
COc1cc2c(cc1OC)CN1CCc3cc(OC)c(OC)cc3[C@@H]1C2 [XYLOPININE] | > 10 µg/mL | > 10 µg/mL |  |  |  |  |  |  |  |  |  |  |  |  |  | 
